Consider 18 compounds from PubChem BioAssay.

The source made the active and inactive calls.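 The calls were made as follows, unless noted: active = viability at or below 10% of carrier control in both of two separate runs; inconclusive = viability at or below 10% in only one of the two runs; inactive = the rest.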

The nature of test [1]: reducers of endogenous Her2 protein level, primary screen, SKBR3 breast tumor cells, AlphaScreen, ATP viability (AID 461;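 active = Her2 level under about 52% in both replicate screens, with viability over 70% of control, limit read from the data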;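 as to Her2 level: lower value means less Her2 protein in the cells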;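 as to viability: percent of carrier control wells set as 100% viability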). The conditions noted are these: 18-24 h, measured here: SKBR3 viability, ATP luminescence, at 10 µM.
Test [2] deals with Receptor tyrosine-protein kinase erbB-2 (Homo sapiens) (UniProt P04626). The test is described as above. The conditions noted are these: 18-24 h, at 10 µM, stronger effect = lower value.
A short description of test [3]: SK-BR-3 cell growth inhibitors, pilot screen, 24 h, human (AID 572).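 Also: compound exposure lasted between 18 and 24 h rather than exactly 24 h; 100% = carrier-treated control wells.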 Particulars: SK-BR-3 viability, CellTiter-Glo luminescence, at 10 µM, stronger effect = lower value. (ATP-based viability assays read luminescence as a measure of living cells.)
Test [4] in a line: HUVEC growth inhibition – cell-based, human, primary screen (AID 575;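 active = viability at or below 30% in both replicate assays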;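 also: 100% = median of untreated cell wells with 0.1% DMSO on each plate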). Particulars: HUVEC proliferation, CellTiter-Glo luminescence, 72 h; at 10 µM; stronger effect = lower value. The method in brief:
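Test system: primary human umbilical vein endothelial cells. Quantity: 1250 cells/well. Compound: single 10 µM dose, 0.1% DMSO, from 5x medium stock. Timing: 72 h treatment at 37 °C. Detection: ATP-based CellTiter-Glo luminescent read. Benchmarks: vehicle and MePR control wells. Format: 384-well plates coated with collagen.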

Test [5] can be described thus: growth inhibitors of H69AR lung tumor, primary screen, human, duplicate replicates (AID 580;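 active = viability at or under a set limit in both replicates, limit being median viability minus 3 SD, cut at about 48% in these data, passing the limit was not always enough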;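 also: 100% = mean luminescence of untreated wells and 0% = no signal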). Particulars: H69AR lung tumor cells viability, ATP luminescence, 72 h; at 10 µM; stronger effect = lower value.
Test [6] is described as follows: reversal of MRP1-mediated doxorubicin resistance, pilot screen, H69AR cells, doxorubicin co-treatment (AID 601;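 active = viability loss from added drug above about 55%, and viability with drug at most 40%, in both replicates, limit read from the data, passing the limit was not always enough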). The conditions noted are these: CellTiter-Glo, 72 h, at 10 µM; for differential viability (reversal): stronger effect = higher value.
The nature of test [7]: 384-well plate pilot, post-Golgi transport modulator project, inhibition of yeast transport mutant growth (AID 636; in the data active = inhibition above about 31%). Particulars: absorbance 615 nm, about 18 h, stronger effect = higher value.
Test [8] is described as follows: growth suppression of yeast trafficking mutant, preliminary HTS, modulators of trafficking downstream of Golgi apparatus project, 1536-format plate, OD 615 nm (AID 637; in the data active = inhibition above about 30%). Particulars: yeast transport mutant growth, absorbance 615 nm, 18 h; stronger effect = higher value.
[9] abbreviates: H69AR cells + 2 uM doxorubicin, measured here: viability with 2 uM doxorubicin, stronger effect = lower value.
The mark [10] stands for this setting: H69AR cells, compound alone cytotoxicity.

Chain of Receptor tyrosine-protein kinase erbB-2 (Homo sapiens) (P04626 whole entry, looked up): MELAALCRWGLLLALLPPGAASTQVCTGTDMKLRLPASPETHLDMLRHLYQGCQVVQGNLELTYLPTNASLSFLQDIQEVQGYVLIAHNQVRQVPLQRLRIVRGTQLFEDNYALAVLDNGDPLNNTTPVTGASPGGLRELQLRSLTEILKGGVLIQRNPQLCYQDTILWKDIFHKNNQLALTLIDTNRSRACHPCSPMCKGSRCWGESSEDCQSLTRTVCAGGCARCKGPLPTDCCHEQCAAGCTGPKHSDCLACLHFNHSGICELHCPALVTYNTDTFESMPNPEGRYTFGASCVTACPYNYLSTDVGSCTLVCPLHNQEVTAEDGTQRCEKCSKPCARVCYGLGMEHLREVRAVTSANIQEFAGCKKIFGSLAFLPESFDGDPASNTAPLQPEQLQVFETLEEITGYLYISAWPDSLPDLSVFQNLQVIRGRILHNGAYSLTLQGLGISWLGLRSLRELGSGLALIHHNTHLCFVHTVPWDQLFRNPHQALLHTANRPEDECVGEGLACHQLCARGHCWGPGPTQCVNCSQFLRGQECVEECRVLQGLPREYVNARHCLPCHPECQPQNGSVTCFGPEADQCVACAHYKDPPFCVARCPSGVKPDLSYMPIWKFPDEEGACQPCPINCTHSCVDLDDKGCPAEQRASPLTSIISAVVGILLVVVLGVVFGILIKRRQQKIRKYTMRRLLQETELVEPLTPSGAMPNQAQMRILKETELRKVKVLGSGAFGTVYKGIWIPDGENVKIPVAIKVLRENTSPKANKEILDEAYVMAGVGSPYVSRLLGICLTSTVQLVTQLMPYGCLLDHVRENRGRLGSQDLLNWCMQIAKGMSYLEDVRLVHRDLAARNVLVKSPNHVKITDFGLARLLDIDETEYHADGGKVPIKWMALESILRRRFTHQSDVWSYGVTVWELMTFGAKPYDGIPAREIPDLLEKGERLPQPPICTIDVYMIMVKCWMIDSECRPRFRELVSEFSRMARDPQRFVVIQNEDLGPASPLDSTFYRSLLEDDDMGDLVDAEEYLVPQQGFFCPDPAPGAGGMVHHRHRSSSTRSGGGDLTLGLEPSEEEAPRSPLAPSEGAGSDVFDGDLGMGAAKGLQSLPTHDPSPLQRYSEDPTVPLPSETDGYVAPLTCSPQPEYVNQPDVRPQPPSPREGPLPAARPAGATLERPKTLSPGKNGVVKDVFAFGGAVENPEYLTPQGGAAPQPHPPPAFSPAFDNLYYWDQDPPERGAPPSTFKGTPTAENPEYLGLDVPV

In general, viability refers to a read-out of living cells in per cent, often relative to untreated cells. Take `c1ccc2c(CC3=NCCN3)cccc2c1`: the viability in test [1] was 101%; in test [3], 101% (inactive); in test [4], 91.7% (inactive); in test [5], 93.8% (inactive); in test [6] (setting [9]), 78.9%; in test [6] (setting [10]), 93.8%. The Her2 level in test [2] was 99.5% (inactive). Moreover, the differential viability (reversal) in test [6] (H69AR cells + 2 uM doxorubicin) was 14.9% (inactive).

By inhibition is commonly meant the drop in the measured response relative to a control, in per cent. On to `CCOc1ccc(Cl)cc1S(=O)(=O)N1CCCC1`, for which the viability in test [1] was 100%; in test [3], 100% (inactive); in test [4], 101% (inactive); in test [5], 88.8% (inactive); in test [6] (setting [9]) it was 94.5%; in test [6] (setting [10]), 88.8%. Further, in test [2], the Her2 level is 94.5% (inactive). Besides, the differential viability (reversal) in test [6] (H69AR cells + 2 uM doxorubicin) was -5.74% (inactive). Besides, the results for the inhibition in test [7] and in test [8] were -4.34% (inactive) and -1.11% (inactive), respectively.

With `CCn1cc(C(=O)O)c(=O)c2cnc(N3CCNCC3)nc21`, the viability was 108% in test [1]; 108% (inactive) in test [3]; 96.5% (inactive) in test [4]; 107% (inactive) in test [5]; 90.9% in test [6] (setting [9]); 107% in test [6] (setting [10]). In addition, in test [2], the Her2 level is 102% (inactive). Also, in test [6] (H69AR cells + 2 uM doxorubicin), the differential viability (reversal) was 16.4% (inactive).

Take `CCCCC1C(=O)N(c2ccccc2)N(c2ccccc2)C1=O`: the viability in test [1] is 99%; in test [3] it was 99% (inactive); in test [4], 99.1% (inactive); in test [5], 98.5% (inactive); in test [6] (setting [9]) it was 91.1%; in test [6] (setting [10]), 98.5%. Besides, the Her2 level in test [2] was 90.5% (inactive). Further, the differential viability (reversal) in test [6] (H69AR cells + 2 uM doxorubicin) is 7.41% (inactive).

Consider `O=C(O)Cc1cc(I)c(Oc2ccc(O)c(I)c2)c(I)c1`, for which the viability is 89% in test [1]; 89% (inactive) in test [3]; 76% (inactive) in test [4]; 96.3% (inactive) in test [5]; 100% in test [6] (setting [9]); 96.3% in test [6] (setting [10]). Also, the Her2 level in test [2] is 106% (inactive). Moreover, in test [6] (H69AR cells + 2 uM doxorubicin), the differential viability (reversal) was -4.12% (inactive).

For `CC1(C)O[C@@H]2C[C@H]3[C@@H]4C[C@H](F)C5=CC(=O)C=C[C@]5(C)[C@@]4(F)[C@@H](O)C[C@]3(C)[C@]2(C(=O)CO)O1`, the viability in test [1] was 94%; in test [3] it was 94% (inactive); in test [4], 90.5% (inactive); in test [5] it was 94.1% (inactive); in test [6] (setting [9]), 92.2%; in test [6] (setting [10]), 94.1%. Also, the Her2 level in test [2] was 110% (inactive). Besides, the differential viability (reversal) in test [6] (H69AR cells + 2 uM doxorubicin) was 1.96% (inactive).

With `Cc1cc(C)nc(NS(=O)(=O)c2ccc(N)cc2)n1`, the viability in test [1] is 104%; in test [3], 104% (inactive); in test [4], 83.1% (inactive); in test [5], 86.7% (inactive); in test [6] (setting [9]) it was 79.4%; in test [6] (setting [10]), 86.7%. Moreover, the Her2 level in test [2] was 110% (inactive). In test [6] (H69AR cells + 2 uM doxorubicin), the differential viability (reversal) is 7.25% (inactive).

Turning to `CN1Cc2c(N)cccc2C(c2ccccc2)C1` (centres undefined), the viability in test [1] is 81%; in test [3] it was 81% (inactive); in test [4], 106% (inactive); in test [5], 102% (inactive); in test [6] (setting [9]), 96.5%; in test [6] (setting [10]), 102%. Besides, the Her2 level in test [2] was 102% (inactive). Further, the differential viability (reversal) in test [6] (H69AR cells + 2 uM doxorubicin) is 5.5% (inactive).

For `CS(=O)(=O)N1CCN(c2ccccc2NC(=O)c2ccc(-c3ccc(Cl)cc3Cl)o2)CC1`, the viability was 78.5% in test [1]; 78.5% (inactive) in test [3]; 76.7% (inactive) in test [4]; 86.4% (inactive) in test [5]; 76.2% in test [6] (setting [9]); 86.4% in test [6] (setting [10]). Further, in test [2], the Her2 level is 96.5% (inactive). Also, in test [6] (H69AR cells + 2 uM doxorubicin), the differential viability (reversal) is 10.2% (inactive). Further, the inhibition in test [7] was -2.93% (inactive); in test [8], -3.49% (inactive).

With `COc1ccc(C2CC(c3ccc(Cl)cc3)Nc3nc(NC(=O)c4ccco4)nn32)cc1` (centres undefined), the viability in test [1] is 90.5%; in test [3], 90.5% (inactive); in test [4], 66.3% (inactive); in test [5], 81.2% (inactive); in test [6] (setting [9]), 90.6%; in test [6] (setting [10]), 81.2%. Further, the Her2 level in test [2] is 78% (inactive). Further, the differential viability (reversal) in test [6] (H69AR cells + 2 uM doxorubicin) was -9.39% (inactive). Moreover, the inhibition was -5.07% (inactive) in test [7] and 2.46% (inactive) in test [8].

Turning to `Cc1cc(NC(=O)C2=C(O)c3ccccc3S(=O)(=O)N2C)no1`, the viability was 96.5% in test [1]; 96.5% (inactive) in test [3]; 109% (inactive) in test [4]; 112% (inactive) in test [5]; 94.7% in test [6] (setting [9]); 112% in test [6] (setting [10]). In test [2], the Her2 level was 113% (inactive). Besides, the differential viability (reversal) in test [6] (H69AR cells + 2 uM doxorubicin) was 16.9% (inactive).

As to `CN1CCCN=C1COC(=O)C(O)(c1ccccc1)C1CCCCC1` (centres undefined), the viability is 95% in test [1]; 95% (inactive) in test [3]; 95% (inactive) in test [4]; 91.6% (inactive) in test [5]; 88.4% in test [6] (setting [9]); 91.6% in test [6] (setting [10]). Further, in test [2], the Her2 level is 79.5% (inactive). For the same compound, the differential viability (reversal) in test [6] (H69AR cells + 2 uM doxorubicin) was 3.15% (inactive).

For `CCN1CCN(c2cc3c(cc2F)c(=O)c(C(=O)O)cn3C2CC2)CC1`, the viability in test [1] was 103%; in test [3], 103% (inactive); in test [4], 98.3% (inactive); in test [5], 92% (inactive); in test [6] (setting [9]) it was 88.8%; in test [6] (setting [10]), 92%. The Her2 level in test [2] was 98.5% (inactive). Also, the differential viability (reversal) in test [6] (H69AR cells + 2 uM doxorubicin) was 3.18% (inactive).

On to `CCN(CC)CC#CCOC(=O)C(O)(c1ccccc1)C1CCCCC1` (centres undefined), for which the viability in test [1] is 82%; in test [3], 82% (inactive); in test [4], 79.6% (inactive); in test [5] it was 71.7% (inactive); in test [6] (setting [9]) it was 72.1%; in test [6] (setting [10]) it was 71.7%. Moreover, in test [2], the Her2 level is 99% (inactive). The differential viability (reversal) in test [6] (H69AR cells + 2 uM doxorubicin) was -0.33% (inactive).

Turning to `O=C(NCCCN1CCN(CCCNC(=O)c2ccc(F)cc2)CC1)c1ccc(F)cc1`, the viability in test [1] is 92.5%; in test [3], 92.5% (inactive); in test [4], 89.9% (inactive); in test [5], 94.6% (inactive); in test [6] (setting [9]), 90%; in test [6] (setting [10]) it was 94.6%. The Her2 level in test [2] is 98% (inactive). The differential viability (reversal) in test [6] (H69AR cells + 2 uM doxorubicin) is 4.58% (inactive). The inhibition in test [7] was -4.67% (inactive); in test [8], 0.81% (inactive).

Take `CCOC(=O)CSc1nnc(CCc2nc3ccccc3[nH]2)n1C`: the viability was 118% in test [1]; 118% (inactive) in test [3]; 87.5% (inactive) in test [4]; 102% (inactive) in test [5]; 101% in test [6] (setting [9]); 102% in test [6] (setting [10]). The Her2 level in test [2] was 112% (inactive). In test [6] (H69AR cells + 2 uM doxorubicin), the differential viability (reversal) is 1.34% (inactive). Moreover, the inhibition is -4.93% (inactive) in test [7] and -7.78% (inactive) in test [8].

In the case of `CCCC(CCC)C(=O)OC1C[C@H]2CC[C@@H](C1)[N+]2(C)C` (some centres undefined), the viability in test [1] was 112%; in test [3], 112% (inactive); in test [4], 108% (inactive); in test [5] it was 94% (inactive); in test [6] (setting [9]) it was 85%; in test [6] (setting [10]), 94%. For the same compound, the Her2 level in test [2] is 95.5% (inactive). Further, the differential viability (reversal) in test [6] (H69AR cells + 2 uM doxorubicin) is 9.01% (inactive).

Regarding `Cc1cccc(C)c1NC(=O)C1CCCCN1C` (centres undefined), the viability in test [1] was 108%; in test [3], 108% (inactive); in test [4] it was 104% (inactive); in test [5] it was 99.7% (inactive); in test [6] (setting [9]) it was 87.7%; in test [6] (setting [10]), 99.7%. Besides, the Her2 level in test [2] was 101% (inactive). The differential viability (reversal) in test [6] (H69AR cells + 2 uM doxorubicin) was 12% (inactive).
